PGE2 EP2 inh: EP2 receptor (human) inhibition. P43116. C6 glioma cells expressing human EP2, cAMP TR-FRET; cells stimulated with saturating PGE2. inhibition, % at 25 µM. 260,000 compounds, 0.52% hits;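 active means percent inhibition above 40 after rounding to a whole number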;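 further: rat C6 glioma host cells with rolipram phosphodiesterase inhibitor present; the protocol text gives 20 µM as final concentration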
hK5 inh: kallikrein 5 (human) inhibition. Q9Y337. recombinant hK5, fluorogenic AMC substrate cleavage. inhibition, % at 5 µM. 210,000 compounds, 0.59% hits;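 active means inhibition of 40% or more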
EP2 mod: modulates human prostaglandin E2 receptor EP2 signaling. EP2-expressing cells, cAMP HTRF FRET, PGE2 co-stimulation. 260,000 compounds, 0.83% hits. AID 940. induction, % at 25 µM;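 active means compounds whose cAMP rise, as percent of the full-agonist control response, exceeds 60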;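 further: rat C6 glioma line stably carrying human EP2 under a CMV promoter; the protocol text gives 20 µM as final concentration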
thrombin 1536: blocks human thrombin protease activity; P00734; alpha-thrombin, Boc-VPR-AMC fluorogenic substrate cleavage; inhibition, % at 5 µM; 220,000 compounds, 0.26% hits; AID 1046;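 active means inhibition at or above 40%; inactive means inhibition below 40%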
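Material: human alpha-thrombin enzyme / Medium: pH 7.5 Tris (50 mM) with NaCl 150 mM, Tween 20 0.05% / Compound: single-point dosing at 5 µM, 0.2% DMSO / Incubation: enzyme reaction carried out at room temperature / Detection: AMC fluorescence, 355/460 nm / Read-out basis: percent inhibition scaled between no-compound controls and no-enzyme blanks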
FXIIa inh 1536: factor XIIa (human) inhibition | 220,000 compounds, 0.3% hits | P00748 | inhibition, % at 5 µM | purified FXIIa, Boc-QGR-AMC fluorogenic substrate, 2 h; in the data active means inhibition above about 40%
Target sequence (P00748 20-372 limits assumed): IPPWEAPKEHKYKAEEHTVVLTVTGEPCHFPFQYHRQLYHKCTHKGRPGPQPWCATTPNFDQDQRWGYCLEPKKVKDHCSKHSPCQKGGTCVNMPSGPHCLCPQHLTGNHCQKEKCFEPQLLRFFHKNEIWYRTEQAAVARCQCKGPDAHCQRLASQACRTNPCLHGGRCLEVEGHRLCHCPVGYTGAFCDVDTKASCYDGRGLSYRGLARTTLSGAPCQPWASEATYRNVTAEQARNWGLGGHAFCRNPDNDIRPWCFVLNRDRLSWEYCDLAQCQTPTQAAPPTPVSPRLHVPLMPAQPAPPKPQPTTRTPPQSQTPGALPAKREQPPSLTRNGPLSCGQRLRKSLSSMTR
Target sequence (P00748 373-615 limits assumed): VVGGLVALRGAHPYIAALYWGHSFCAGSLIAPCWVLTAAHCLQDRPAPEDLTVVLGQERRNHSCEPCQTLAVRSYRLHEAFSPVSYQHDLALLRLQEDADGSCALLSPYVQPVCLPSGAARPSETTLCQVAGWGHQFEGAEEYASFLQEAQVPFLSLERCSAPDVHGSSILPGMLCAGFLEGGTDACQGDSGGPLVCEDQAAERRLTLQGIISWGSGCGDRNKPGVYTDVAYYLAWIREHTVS
FXIa inh 1536: inhibitors of human coagulation factor XIa | P03951 | purified FXIa, Boc-Glu-Ala-Arg-AMC fluorogenic substrate | inhibition, % at 5 µM | 220,000 compounds, 0.14% hits;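 active means inhibition of at least 40%; inactive means inhibition below 40%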;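 further: fluorescence of freed AMC excited at 355 nm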
Hits are given with their value; n = inactive; x = no result shown; ! = not confirmed by another sample. A selection: hits, their analogues and other compounds. The true share with any hit is near 2.1%.

SMILES	PGE2 EP2 inh	hK5 inh	EP2 mod	thrombin 1536	FXIIa inh 1536	FXIa inh 1536
CC(C(=O)Oc1ccc2c(c1)OCO2)N1C(=O)c2ccccc2C1=O (stereo unspecified)	n	n	n	n	57	n
c1ccc([P+](CC[P+](c2ccccc2)(c2ccccc2)c2ccccc2)(c2ccccc2)c2ccccc2)cc1	45	x	n	x	x	x
Cc1ccc(C)c2[nH]c(=O)c(CN(Cc3ccco3)Cc3nnnn3C3CCCCC3)cc12	n	x	71.9	x	x	x
Nc1nc(Nc2cccc(Cl)c2)nc(NCc2ccco2)c1[N+](=O)[O-]	n	n	n	n	n	n
CC1(C)Cc2nc3sc4c(SCC(=O)O)ncnc4c3cc2CO1	n	n	n	n	n	n
CCOC(=O)N1CCN(c2c(NCc3ccccn3)c(=O)c2=O)CC1	n	40	n	n	n	n
O=C(O)c1cc2c(cc1S(=O)(=O)O)[C@@H]1[C@@H]([C@H]3[C@H]2[C@]2(Cl)C(Cl)=C(Cl)[C@@]3(Cl)C2(Cl)Cl)[C@]2(Cl)C(Cl)=C(Cl)[C@@]1(Cl)C2(Cl)Cl	45	x	73	x	x	x
CCN(CC)CCNC(=O)c1ccc2c(c1NCCO)C(=O)c1ccccc1C2=O	56	n	n	n	n	n
CCN1CCN(CC(=O)Nc2cc(C)on2)CC1	n	41.6	n	n	n	45.5
Cc1ccc(CN(CCCn2ccnc2)Cc2cn[nH]c2C(C)(C)C)s1	n	x	n	x	x	x
CC(C)NC(=O)C(=O)Nc1nccs1	n	x	n	x	x	x
CCn1c(SCC(=O)Nc2cccc(C)c2)nc2c1c(=O)n(C)c(=O)n2C	n	x	n	x	x	x
COc1ccc(-c2nc3n(c2NC(C)(C)C)CCN(C(=O)c2cn(C)nc2C)C3)cc1	x	x	n	x	x	x
O=C(CN1CCC(c2nc3ccccc3s2)CC1)Nc1ccc2c(c1)OCO2	n	x	n	x	x	x
Nc1nc(-c2ccccc2)c(-c2ccccc2)c(-c2nc(N)nc(-c3ccccc3)c2-c2ccccc2)n1	47.8	x	n	x	x	x
c1ccc(-c2cc(-c3nnc(-c4ccncc4)o3)c3ccccc3n2)cc1	n	x	80	x	x	x
CSCCC(NC(=O)c1cccc(C)c1)C(=O)OCC(=O)NC(=O)c1cccn1C (stereo unspecified)	n	n	n	48	n	n
CC(=O)Nc1nnc(SCC(=O)c2ccc3c(c2)Cc2ccccc2-3)s1	n	n	60.8	n	n	n
Cc1cccc(Nc2nc(N)c([N+](=O)[O-])c(NCc3ccco3)n2)c1	n	n	62.1	n	n	n
N#Cc1c(-c2ccccc2)c(-c2ccccc2)nn(CC(=O)NNC(=O)Nc2ccc(Cl)cc2)c1=O	78.7	n	n	n	n	n
CCC(CN1CCOCC1)NC(=O)Cc1ccc(S(N)(=O)=O)cc1 (stereo unspecified)	n	x	n	x	x	x
Oc1ccc(/C=C/c2nc(-c3ccccc3O)n(-c3ccccc3)n2)cc1	n	n	64.7	n	n	n
c1ccc(SC(Sc2ccccc2)c2ccc3c(c2)OCO3)cc1	41.5	x	n	x	x	x
CCCC(c1nnnn1C(C)(C)C)N(Cc1ccc(OC)cc1)Cc1cc2cccc(C)c2[nH]c1=O (stereo unspecified)	n	x	n	x	x	x
CC(=O)c1ccc(OCC(O)CN2C(C)CCCC2C)cc1 (stereo unspecified)	n	52	n	n	n	n
SMILES	PGE2 EP2 inh	hK5 inh	EP2 mod	thrombin 1536	FXIIa inh 1536	FXIa inh 1536
CCc1nc2ccccc2c(C(=O)OCC(=O)C(C)(C)C)c1C	n	n	n	46.8	n	n
CCOc1ccc2[nH]c(=O)c(CN(Cc3ccco3)Cc3nnnn3C3CCCC3)cc2c1	n	x	64.4	x	x	x
CCOC(=O)c1cc2c(=O)n3ccccc3nc2n(CC2CCCO2)c1=NC(C)=O (stereo unspecified)	n	x	x	x	x	x
Cc1cccnc1-n1cccc1CN(Cc1ccccc1)Cc1ccncc1	n	x	n	x	x	x
OCc1nnc2n1CCN(Cc1cccc(OC3CCCC3)c1)C2	n	x	n	x	x	x
COc1ccccc1CC(=O)Nc1nnc(Cc2ccc(OC)c(OC)c2)s1	n	x	n	x	x	x
O=[N+]([O-])c1ccc(Sc2cccc[n+]2[O-])c2nonc12	116	n	n	n	n	n
COc1ccc(N2CC(C(=O)Nc3ncccc3C)CC2=O)cc1 (stereo unspecified)	n	63	n	n	n	n
CC(C)c1nc2ccccc2c2nnc(SCC(=O)NC3CCCCC3)n12	n	x	n	x	x	x
COc1ccc(-n2nc(C(=O)N3CCCCC3)c(C)c(C#N)c2=O)cc1	n	n	n	n	n	n
Cc1ccc(C)c2nc(SCC(=O)Nc3ccc(N(C)C)cc3)c(C#N)cc12	n	x	n	x	x	x
O=C(c1nc2nc(-c3ccccc3)cc(C(F)(F)F)n2n1)N1CCCCC1	n	64	n	n	n	n
O=C(NCCCn1ccnc1)c1cc2nc(-c3ccco3)cc(C(F)(F)F)n2n1	n	x	n	x	x	x
CC1(C)CC2CC(C)(CN2C(=O)c2cc(-c3ccccc3O)on2)C1 (stereo unspecified)	n	45.4	n	n	n	n
O=C(c1nc2ccccc2s1)C1CCN(C(=O)c2n[nH]c3c2CCC3)CC1	x	x	n	x	x	x
O=C(Nc1nc2ccc(C(=O)N3CCOCC3)cc2s1)c1ccco1	n	x	n	x	x	x
COc1ccccc1C(=O)NNC(=O)c1ccc(F)cc1	n	61	n	n	n	n
Cc1cc(Nc2ccccc2)c2c([N+](=O)[O-])cc(C)c(C)c2n1	n	n	n	n	n	n
Cc1ccc2[nH]c(=O)c(CN(C(=S)NC3CCCCC3)C3CCCC3)cc2c1	n	x	n	x	x	x
O=C(NCc1ccc(F)cc1)c1cc2ccccn2n1	n	n	n	n	n	n
COC(=O)[C@H]1CCc2ccccc2N1C(=O)c1ccc(F)cc1F	x	x	n	x	x	x
COc1ccc(N2CC(C(=O)Nc3nnc(SCC(=O)c4ccccc4)s3)CC2=O)cc1 (stereo unspecified)	n	63	n	n	n	n
OCc1ccncc1.OCc1ccncc1.[Cl][Pt]([Cl])([Cl])[Cl]	69.0	x	n	x	x	x
CCOc1ccccc1NC(=O)CSc1nc2cc(OC)ccc2cc1CC	n	x	n	x	x	x
COC(=O)C(CCSC)NS(=O)(=O)c1ccc(Cl)cc1 (stereo unspecified)	n	n	n	n	n	n
SMILES	PGE2 EP2 inh	hK5 inh	EP2 mod	thrombin 1536	FXIIa inh 1536	FXIa inh 1536
Cc1[nH]c2c(C(=O)NC(c3ccccc3)c3cccnc3)cccc2c1C (stereo unspecified)	n	x	n	x	x	x
CCn1ncc(Br)c1C(=O)Nc1sc2c(c1C(=O)OC)CCC2	n	x	x	x	x	x
O=C(O)c1ccccc1C(=O)Nc1ccccc1	n	n	n	n	n	n
OCCCNC(c1ccccc1)c1ccncc1 (stereo unspecified)	n	x	n	x	x	x
CCc1nn(CC(=O)NCCc2cccc(F)c2)c(=O)c2cc3occc3n12	n	x	n	x	x	x
COc1cc(-c2nnco2)cc(OC)c1OC	n	n	n	n	47.4	n
CCn1c(SCC(=O)Nc2ccc3sc(C)nc3c2)nc2ccccc2c1=O	n	x	n	x	x	x
CCC(C)(C)NC(=O)/C=C/c1ccc(OC)c(S(=O)(=O)N2CCOCC2)c1	n	42.5	n	n	n	n
